# Experimental data taken from ChEMBL document CHEMBL4619773, “Chemoreactive-Inspired Discovery of Influenza A Virus Dual Inhibitor to Block Hemagglutinin-Mediated Adsorption and Membrane Fusion” (J Med Chem, 2020).
# The source made the active and inactive calls. No cut-off for these calls is given here.
# Legend:
# [1] = test system: Influenza A virus (A/Puerto Rico/8/1934(H1N1)); assay: Inhibition of Hemagglutinin T359A mutant in Influenza A virus (A/Puerto Rico/8/1934(H1N1))/H1N1 pseudovirus infected in 293FT cells assessed as reduction in virus infection at 50 ug/ml pre-treated with virus before infection and measured after 48 hrs by inverted fluorescence microscopy; assay type: cell-based
# How it was run: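 PR8 pseudoviruses (IAV-GFP) carrying wild-type HA or a mutant HA (T30N/E233D/T359A or T359A) were made in 293FT cells by co-transfecting HA, NA, HIV backbone and GFP reporter plasmids, and supernatants were harvested at 48 h. Pseudovirus was pretreated with compound at 50 µg/ml for 1 h at 37 °C before infection. Infected GFP-positive cells were viewed by fluorescence microscopy 48 h p.i.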
# [2] = test system: Influenza A virus (A/Puerto Rico/8/1934(H1N1)); assay: Inhibition of Hemagglutinin T30N/E233D/T359A mutant in Influenza A virus (A/Puerto Rico/8/1934(H1N1))/H1N1 pseudovirus infected in 293FT cells assessed as reduction in virus infection at 50 ug/ml pre-treated with virus before infection and measured after 48 hrs by inverted fluorescence microscopy; assay type: cell-based
# How it was run: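 GFP-reporter lentiviral pseudoviruses bearing PR8 wild-type or mutant (T30N/E233D/T359A or T359A) HA plus NA were produced in 293FT cells. Pseudovirus was pretreated with 50 µg/ml compound for 1 h at 37 °C before infection. GFP-positive cells were counted by fluorescence microscopy at 48 h p.i.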
smiles,measurement,setting,value
CC(=O)c1cc(C)c(O)c(Cc2[nH]c3ccccc3c2Cc2c(O)c(C)cc(C(C)=O)c2O)c1O,inhibition,[1],inactive
same,inhibition,[2],inactive
